Measurements from ChEMBL document CHEMBL5505959, “Identification of 4-amino-2-Pyridones as new potent PCSK9 inhibitors: From phenotypic hit discovery to in vivo tolerability” (Eur J Med Chem, 2024).
Active and inactive are the calls of the source. No cut-off for these calls is given here.

Tests used:
[1] = tested on: HepG2; experiment: Downregulation of proPCSK9 level in human HepG2 cells by Western blot analysis; format: functional, cell-based
Outline: (§1)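 HepG2 cells were treated overnight or for 24 h, alone or with simvastatin 40 μM. Lysates (1 % NP-40, 150 mM NaCl, 50 mM Tris-HCl pH 7.5) were loaded at 25 µg protein on 4–20 % SDS-PAGE. Blots were probed for proPCSK9, mature PCSK9 and LDLR, and densitometry was normalized to β-actin or GAPDH. Mean ± SD of three independent experiments.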

[2] = tested on: HepG2; experiment: Inhibition of simvastatin induced PCSK9 level in human HepG2 cells at 2.5 to 5 uM by Western blot analysis; format: functional, cell-based; details: dose 2.5-5 µM; outline: as §1
[3] = Toxicity in C57BL/6 mouse assessed as effect on plasma total cholesterol level at 40 mg/kg, sc measured after 7 days by biochemical assay; details: in vivo, 168 h
[4] = Toxicity in C57BL/6 mouse assessed as effect on gut at 40 mg/kg, sc measured after 7 days by macroscopic analysis; details: in vivo, 168 h
[5] = Toxicity in C57BL/6 mouse assessed as effect on brain at 40 mg/kg, sc measured after 7 days by H and E staining based analysis; format: organism-based; details: in vivo, 168 h, time 7 day
[6] = tested on: HepG2; experiment: Cytotoxicity against human HepG2 cells assessed as reduction in cell viability at 5 uM measured after 24 hrs by SRB assay relative to control; format: functional
Outline: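 HepG2 seeded 8000 cells/well in complete MEM; next day medium replaced with 0.4 % FBS medium containing compound or DMSO control. Viability was read by sulforhodamine B assay after 24 h, with absorbance at 570 nm. Dose-response series used 6.25, 12.5, 25, 50 or 100 μM; newer analogues were tested at a fixed 5 μM. Data are mean ± SD of three independent experiments.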

[7] = Toxicity in C57BL/6 mouse assessed as effect on kidney at 40 mg/kg, sc measured after 7 days by H and E staining based analysis; format: organism-based; details: in vivo, 168 h, time 7 day
[8] = Toxicity in C57BL/6 mouse assessed as abnormal secretion at 40 mg/kg, sc measured after 7 days; format: organism-based; details: in vivo, 168 h, time 7 day
Outline: (§2)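 Male C57BL/6J mice, three months old, 26–30 g (n = 5–6/group), received daily sc injections of 40 mg/kg in Transcutol, 50 µl, for seven days. Controls were vehicle and SBC-115076 4 mg/kg. Readouts were daily body weight, open-field locomotion and modified SHIRPA, and gross organ inspection. Liver H&E cryosections were scored by two operators; plasma cholesterol by colorimetric assay, PCSK9 by ELISA.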

[9] = Toxicity in C57BL/6 mouse assessed as effect on spleen at 40 mg/kg, sc measured after 7 days by H and E staining based analysis; format: organism-based; details: in vivo, 168 h, time 7 day
[10] = Toxicity in C57BL/6 mouse assessed as spontaneous locomotor activity at 40 mg/kg, sc measured after 7 days; format: organism-based; details: in vivo, 168 h, time 7 day
Outline: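 Open-field test in male C57BL/6J mice: 10 min free exploration of a 50 × 50 × 40 cm wooden chamber, with distance and speed tracked automatically. Basal sessions were run before dosing, then testing continued across daily 50 µl subcutaneous injections (40 mg/kg, Transcutol vehicle). Distance, mean speed and % time in corners and arena were recorded as part of a modified SHIRPA screen.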

[11] = Toxicity in C57BL/6 mouse assessed as inflammatory cells infiltration at 40 mg/kg, sc measured after 7 days by histopathological analysis; format: organism-based; details: in vivo, 168 h, time 7 day
Outline: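 Male C57BL/6J mice, 3 months old, 26–30 g, given 40 mg/kg subcutaneously in 100 % Transcutol (vehicle group) for seven days. Killed 6 h after the last injection. Liver fixed in 4 % PFA, cryoprotected in 20 % sucrose and cut into 7 µm cryosections. Sections stained with hematoxylin/eosin and scored by two operators for hepatocyte arrangement, inflammatory infiltration and necrosis.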

[12] = Toxicity in C57BL/6 mouse assessed as drug tolerance at 40 mg/kg, sc measured after 7 days; format: organism-based; details: in vivo, 168 h, time 7 day; outline: as §2
[13] = Toxicity in C57BL/6 mouse assessed as effect on liver at 40 mg/kg, sc measured after 7 days by H and E staining based analysis; format: organism-based; details: in vivo, 168 h, time 7 day; outline: as §2
[14] = Toxicity in C57BL/6 mouse assessed as cellular necrosis at 40 mg/kg, sc measured after 7 days by histopathological analysis; format: organism-based; details: in vivo, 168 h, time 7 day; outline: as §2
[15] = Toxicity in C57BL/6 mouse assessed as changes in fur sheen at 40 mg/kg, sc measured after 7 days; format: organism-based; details: in vivo, 168 h, time 7 day; outline: as §2
[16] = tested on: HepG2; experiment: Induction of LDLR expression in human HepG2 cells by Western blot analysis; format: functional, cell-based; outline: as §1
[17] = Toxicity in C57BL/6 mouse assessed as abnormal arrangements of hepatocyte at 40 mg/kg, sc measured after 7 days by histopathological analysis; format: organism-based; details: hepatocytes, 168 h, time 7 day; outline: as §2
[18] = Downregulation of PCSK9 mRNA level in human HepG2 cells at 5 uM by qRT-PCR analysis relative to control; format: functional
Outline: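 Total RNA was taken from treated HepG2 cells for RT-qPCR of PCSK9, FAS and HMG-CoA reductase. Cycling was 50 °C 10 min, 95 °C 2 min, then 40 cycles of 95 °C 5 s and 60 °C 10 s. Relative quantification used ΔΔCt against 18S, corrected for primer efficiency. Mean ± SD of three independent experiments.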

[19] = tested on: HepG2; experiment: Downregulation of mature PCSK9 level in human HepG2 cells by Western blot analysis; format: functional, cell-based; outline: as §1
[20] = Toxicity in C57BL/6 mouse assessed as effect on body weight at 40 mg/kg, sc measured after 7 days; format: organism-based; details: in vivo, 168 h, time 7 day; outline: as §2
[21] = Inhibition of PCSK9 expression in human HepG2 cells at 5 to 10 uM by ELISA method relative to control; format: functional; details: dose 5-10 µM
Outline: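 Secreted PCSK9 was measured in HepG2 conditioned media with a human PCSK9 DuoSet sandwich ELISA. Media were centrifuged at 15000 rpm for 10 min and diluted before reading absorbance at 450 nm. Values were normalized to HepG2 total protein content. Mean ± SD of three independent experiments.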

[22] = Toxicity in C57BL/6 mouse assessed as tremor at 40 mg/kg, sc measured after 7 days; format: organism-based; details: in vivo, 168 h, time 7 day
Outline: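 General health of subcutaneously dosed C57BL/6J mice (40 mg/kg daily, Transcutol, seven days) was tracked with a modified SHIRPA screen covering phenotype, sensory and neuropsychiatric functions. Body weight was recorded daily as % change from the day −3 to −1 baseline.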

[23] = Toxicity in C57BL/6 mouse assessed as defecations at 40 mg/kg, sc measured after 7 days; format: organism-based; details: in vivo, 168 h, time 7 day; outline: as §2
[24] = tested on: HepG2; experiment: Downregulation of PCSK9 protein level in human HepG2 cells at 2.5 uM by Western blot analysis; format: functional, cell-based; outline: as §1
[25] = Toxicity in C57BL/6 mouse assessed as reduction in ALT plasma level at 40 mg/kg, sc measured after 7 days by ELISA method; format: organism-based; details: in vivo, 168 h, time 7 day
Outline: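 Male C57BL/6J mice, 3 months old, dosed subcutaneously at 40 mg/kg daily for seven days in Transcutol. Killed under isoflurane 6 h after the final dose. Retro-orbital blood taken into EDTA and spun at 3000 rpm, 4 °C, 10 min. Plasma ALT measured by ELISA kit. Mean ± SEM, n = 5–6 per group.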

[26] = tested on: HepG2; experiment: Upregulation of LDLR/PCSK9 in human HepG2 cells at 2.5 to 5 uM in presence of simvastatin by Western blot analysis; format: functional, cell-based; details: dose 2.5-5 µM
Outline: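 HepG2 cells grown in MEM with 10 % FBS. Incubated overnight with test compound with or without simvastatin 40 μM (simvastatin dissolved in 0.1 M NaOH, pH 7.4). Lysates in 1 % NP-40 buffer; 25 µg protein run on 4–20 % SDS-PAGE. Immunoblotted for PCSK9 and LDLR, normalized to GAPDH by densitometry. Mean ± SD of three experiments, one-way ANOVA.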

[27] = Toxicity in C57BL/6 mouse assessed as effect on urination at 40 mg/kg, sc measured after 7 days; format: organism-based; details: in vivo, 168 h, time 7 day; outline: as §2

## Cc1cc(NCc2ccc(C(F)(F)F)cc2)cc(=O)n1Cc1ccc(C(F)(F)F)cc1
[1]
  Activity: Active
[2]
  inhibition: Active
[3]
  Activity: Non-Toxic
[4]
  Activity: Non-Toxic
[5]
  Activity: Non-Toxic
[6]
  Activity: >95%
[7]
  Activity: Non-Toxic
[8]
  Activity: Non-Toxic
[9]
  Activity: Non-Toxic
[10]
  Activity: Non-Toxic
[11]
  Activity: Non-Toxic
[12]
  Activity: Non-Toxic
[13]
  Activity: Non-Toxic
[14]
  Activity: Non-Toxic
[15]
  Activity: Non-Toxic
[16]
  Activity: Active
[17]
  Activity: Non-Toxic
[18]
  Activity: 100%
[19]
  Activity: Active
[20]
  Activity: Non-Toxic
[21]
  inhibition (INH): 100%
[22]
  Activity: Non-Toxic
[23]
  Activity: Non-Toxic
[24]
  Activity: Active
[25]
  Activity: Non-Toxic
[26]
  Activity: Active
[27]
  Activity: Non-Toxic
